High-throughput results (PubChem BioAssay)
Rows were chosen to be rich in hits. Some 1.8% of all compounds tested hit in one or more screens of this group.
Scp-1 inhibitor – Scp-1 (human) phosphatase inhibition | Recombinant Scp1, phosphopeptide, malachite green phosphate absorbance | inhibition, % at 20 µM | actives 0.88% (n = 340,000) | AID 493091;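 active = inhibition above about 50% at 20 µM, limit read from the data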;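 also: plate controls were DMSO wells with enzyme for no effect and wells lacking enzyme for full effect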
Target sequence (Q9GZU7 76-261 limits assumed): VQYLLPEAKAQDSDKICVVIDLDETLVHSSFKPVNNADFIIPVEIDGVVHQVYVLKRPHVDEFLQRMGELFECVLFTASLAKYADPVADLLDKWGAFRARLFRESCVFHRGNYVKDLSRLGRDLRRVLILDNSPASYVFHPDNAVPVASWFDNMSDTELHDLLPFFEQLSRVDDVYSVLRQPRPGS
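Material: truncated SCP-1 phosphatase (76-261aa) / Buffer or medium: 50 mM Tris acetate pH 5.5, 0.005% Tween-20, 10 mM MgCl2 / Compound dosing: one concentration, 20 µM, with 1.0% DMSO / Incubation: 45 min room-temperature reaction, 5 min colour, 30 min stabiliser / Detection: colorimetric free-phosphate detection, absorbance 630 nm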
LMPTP inh – LMPTP (human) inhibition. inhibition, % at 20 µM. recombinant LMPTP-A, OMFP fluorogenic substrate, fluorescence intensity. AID 651560. actives 0.22% (n = 360,000);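 active = compounds that cut the enzyme signal by at least half of the control window in the single-dose screen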;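 also: plate controls were DMSO wells with enzyme plus substrate for no effect and substrate without enzyme for full effect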
Target sequence (P24666 whole entry, looked up): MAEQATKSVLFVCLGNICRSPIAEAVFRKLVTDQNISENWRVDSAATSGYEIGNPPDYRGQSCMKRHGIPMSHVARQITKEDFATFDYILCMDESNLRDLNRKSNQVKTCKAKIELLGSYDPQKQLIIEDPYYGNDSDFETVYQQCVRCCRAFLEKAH
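test system = LMPTP-A | amount = 0.625 nM LMPTP-A final | reagent = fluorogenic phosphatase substrate OMFP at 400 µM final | incubation = 50 min at room temperature | benchmarks = no-enzyme low control, uninhibited high control | medium = Bis-Tris pH 6.0, DTT, detergent | signal = fluorescence intensity of OMFP turnover product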
DNMT1 inh – blocks human DNA methyltransferase DNMT1. AID 588458. inhibition (reported as % activation of signal), % at 10 µM. DNMT1 molecular beacon, Hinp1I cleavage, fluorescence. P26358. actives 0.83% (n = 360,000); in the data active = inhibition above about 50%
HKDC1 inh – blocks human hexokinase HKDC1 activity. Q2TB90. recombinant HKDC1, G6PDH/diaphorase resazurin coupled fluorescence. inhibition, % at 20 µM. actives 0.16% (n = 340,000). AID 493160;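 active = inhibition above about 35% when tested at 20 µM, limit read from the data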;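 also: plate controls were DMSO wells with enzyme for no effect and DMSO wells lacking enzyme for full effect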
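Test system: Recombinant HKDC1 (HK5) hexokinase enzyme, produced in-house | Input: HKDC1 at 5 µg/mL | Buffer or medium: Tris pH 8.0 buffer with MgCl2, Tween-20, BSA, BME | Schedule: 90 min reaction incubation at room temperature, dark | Technique: Resazurin-to-resorufin fluorescence via G6PDH and diaphorase coupling, 525/613 nm | Controls: DMSO wells with and without enzyme mix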
STEP inh – inhibitors of human striatal-enriched phosphatase STEP; P54829; recombinant STEP, OMFP fluorogenic substrate, fluorescence; inhibition, % at 20 µM; actives 0.25% (n = 360,000);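 active = inhibition at 20 µM, scaled per plate between control wells, above about 37%, limit read from the data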;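 also: 0% = DMSO with enzyme and substrate and 100% = substrate only without enzyme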
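Material: STEP (striatal-enriched tyrosine phosphatase) enzyme, cell-free | Medium: 50 mM Bis-Tris pH 6.0 with 2.5 mM DTT and 0.005% Tween 20 | Read-out: Percent inhibition scaled to no-enzyme and uninhibited-enzyme controls, plate-pattern corrected | Signal: Fluorescence read at 480 nm ex / 540 nm em | Times: 20 min reaction, room temperature, in the dark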
SUMO1 PPI mod – modulators of human SUMO1-mediated protein-protein interactions | inhibition, % at 20 µM | actives 0.33% (n = 360,000) | SUMO1 binding to a labelled peptide, TR-FRET, 1 h | P63165; in the data active = inhibition above about 37%
Target sequence (P63165 whole entry, looked up): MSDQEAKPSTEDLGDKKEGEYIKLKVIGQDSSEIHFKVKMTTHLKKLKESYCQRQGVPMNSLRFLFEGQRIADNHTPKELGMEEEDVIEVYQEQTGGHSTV
Scp-1 conf – confirmation of human Scp-1 phosphatase inhibitors. actives 61% (n = 2,500). recombinant SCP-1 catalytic domain, phosphate release, malachite green absorbance. shares compounds with Scp-1 inhibitor. inhibition, % at 20 µM;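 also: plate controls were DMSO with enzyme for no effect and buffer wells lacking enzyme for full effect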
MG interference – counter-screen for Scp-1 inhibitors: colorimetric interference. shares compounds with Scp-1 inhibitor. Colorimetric interference counterscreen, malachite green absorbance 630 nm. apparent inhibition (interference), % at 20 µM. 2,500 tested, under 10 active;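 also: compounds added after enzyme reaction finished so only phosphate colour detection is probed; plate controls were DMSO wells with completed Scp-1 reaction for no effect and substrate wells lacking enzyme for full effect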
Scp1 DSF – Scp-1 (human) binding by thermal shift. shares compounds with Scp-1 inhibitor. Recombinant SCP1, Sypro Orange thermal shift Tm. thermal shift relative to vanadate control, % at 40 µM. actives 25% (n = 1,500). AID 540329;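 active = substances whose mean melting-temperature shift, as a percentage of the reference inhibitor's shift, reaches about 5.3%, limit read from the data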;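 also: 0% = Tm of DMSO wells and 100% = Tm with sodium orthovanadate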
Starred values were filed as active, the others as inactive; x = no result given; ! = not confirmed by another sample.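 The calls were made as follows, unless noted: active = inhibition of at least 30% at 20 µM; inactive = the rest.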

SMILES	Scp-1 inhibitor	LMPTP inh	DNMT1 inh	HKDC1 inh	STEP inh	SUMO1 PPI mod	Scp-1 conf	MG interference	Scp1 DSF
COc1ccc(CN2C(=O)C(CC(=O)NCCN3CCOCC3)CC(C(=O)N3CCOCC3)=C2C)cc1 (centres undefined)	x	-2	8	x	2	6	x	x	x
CN(C)CCCNCC(=O)c1c(-c2ccccc2)n(C)c2ccccc12	7	-7	-5	-9	2	-9	x	x	x
CCCCN(C(=O)c1cc2c(s1)CCC2)c1c(N)n(CCC)c(=O)[nH]c1=O	60*	3	33	5	4	1	50*	-1	2
O=C(CN1CCN(Cc2ccc(F)cc2Cl)C1=O)NCCc1ccccc1	50*	-1	7	1	-1	0	6	-11	x
CCOC(=O)c1c(NC(=O)COC(=O)c2ccc(NC(=O)CC#N)cc2)sc(C(=O)NC)c1C	58*	40	-10	8	1	57*	62*	-13	-2
Cc1nnc(SCC2=C(C(=O)O)N3C(=O)C(NC(=O)COc4ccccc4)C3SC2)s1 (centres undefined)	68*	1	9	-1	2	13	53*	-21	4
O=C1c2ccccc2[C@@H]2Cc3csc[n+]3[C@H]12	x	0	x	x	x	6	x	x	x
Cc1nnc(SCC2=C(C(=O)O)N3C(=O)C(NC(=O)Cn4nc(C(F)F)cc4C)C3SC2)s1 (centres undefined)	70*	-1	27	-5	6	11	52*	-22	3
O=C(Cc1ccc(S(=O)(=O)N2CCOCC2)s1)NC1CCCCC1	61*	6	7	1	8	2	70*	-7	7.9*
C[n+]1ccccc1/C=N/O	52*!	-3	0	6	1	-5	4	-15	x
Cc1c(O)c2ccccc2n(-c2ccccc2)c1=O	-21	-1	-2	4	0	9	x	x	x
CN(C)S(=O)(=O)c1ccc(Cl)c(NC(=O)C2CCN(S(=O)(=O)c3cccs3)CC2)c1	-10	1	2	2	-1	-1	x	x	x
O=[N+]([O-])c1c(Nc2ccc(O)cc2)cc(Cl)c2nonc12	-13	0	27	17	49*	-23	x	x	x
CCc1ccc2[nH]c3nc(N/N=C/c4ccc(O)cc4O)nnc3c2c1	-3	1	62*	-2	1	11	x	x	x
COc1cc(F)ccc1-c1cc(C(=O)Nc2ccc(NC(C)=O)cc2)[nH]n1	x	1	0	x	-1	63*	x	x	x
Fc1ccc(F)c(C2=NNC(=Nc3ccccc3F)SC2)c1	-3	1	-22	-143	-3	2	x	x	x
S=C1NCN(Cc2ccco2)CN1	-5	-1	2	-5	3	0	x	x	x
NC(=O)NC(=O)CC1S/C(=N/N=C2\CSC(=O)N2)NC1=O (centres undefined)	-7	-2	5	12	-2	3	x	x	x
CC(O)/C=C/c1cccc[n+]1C (centres undefined)	96*	-10	-4	-1	0	-1	85*	-12	-6
O=C(Nc1ccc(F)c(Cl)c1)c1cc(C2CCCCN2C(=O)CCc2ccccc2)on1 (centres undefined)	x	5	2	x	2	-1	x	x	x
O=C(NCc1cccnc1)c1cccc(S(=O)(=O)N2CCOCC2)c1	64*	-1	-3	4	4	1	-15	-10	x
COc1ccc(-c2ccc(C(=O)NCc3ccc(C(F)(F)F)cc3)c3occc23)c(C)c1	x	6	-2	x	3	0	x	x	x
